From publication PMC3772679 (The European journal of neuroscience, 2012)
Like-named read-outs stand apart in the source and are kept apart here.

Tests used:
[1] = test system: PC GABAA receptor (β1-subunit-containing); assay: Loreclezole inhibition of GABA-mediated current in cultured Purkinje cells; format: cell-based, rat; conditions: 30 µM
Summary of the method: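 Cerebellar neurons plated on glass coverslips (2.8 × 10^5 cells), kept at 37 °C in 5% CO2 and recorded after 10–14 days in vitro. 1 s pulses of 20 µM GABA every 30 s until baseline stable; 30 µM test compound (DMSO stock diluted in saline) applied by local perfusion for 30 s, then kept through three more GABA pulses. 1 mM GABA given at end of recording. n = individual cells; mean ± SEM.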

[2] = test system: PC GABAA receptor (GABAergic IPSC in Purkinje neurons); format: cell-based, mouse; conditions: for IPSC decay time constant in the presence of etomidate: 3 µM, 10 min
[3] = target: GABAA receptors composed of α1β3γ2; conditions: heterologous expression systems; ref Belelli et al., 2003; cited from earlier work

Cl/C(=C\n1cncn1)c1ccc(Cl)cc1Cl [loreclezole]
Initial reduction in GABA-mediated current ([1]; 30 s pre-application, 20 µM GABA pulses): 30% | Maximal decrease in GABA-mediated current with subsequent pulses of GABA ([1]; 20 µM GABA pulses every 30 s, n = 4): 65.5 ± 6.8%

CCOC(=O)c1cncn1[C@H](C)c1ccccc1 [Etomidate]
IPSC decay time constant in the presence of etomidate ([2]; slices 3 h after CA/CPR, P < 0.05 vs sham): 534.5 ± 42.3 ms | IPSC decay time constant in the presence of etomidate ([2]; slices from control sham-operated mice): 837 ± 128 ms | EC50 [3]: 4 µM

picrotoxin
Effect on outward GABAergic IPSC in Purkinje neurons ([2]; data not shown): blocked
